Measurements from different studies.
SHMT2: Serine hydroxymethyltransferase, mitochondrial (SHMT2, Homo sapiens, UniProt P34897)
SCTR: Secretin receptor (SCTR, Homo sapiens, UniProt P47872)
PIK3CG: Phosphatidylinositol 4,5-bisphosphate 3-kinase catalytic subunit gamma isoform (PIK3CG, Homo sapiens, UniProt P48736)
DHODH: Dihydroorotate dehydrogenase (quinone), mitochondrial (DHODH, Homo sapiens, UniProt Q02127)

Structure (SMILES)	target	observed	mode	method	quantity	result
CN[C@H]1CC[C@@H](c2ccc(Cl)c(Cl)c2)c2ccccc21	SHMT2	binding		MST	Kd	12000 nM
CC1=NN(/C(=N\c2ccccc2F)Nc2nnc(C)s2)C(c2ccc(C)cc2)S1 (centres unmarked)	SCTR	cAMP	agonist	TR-FRET	EC50	19800 nM
COc1cc2ncnc(Nc3ccc4c(c3)/C(=C/c3cccc(Cl)c3)C(=O)N4C)c2cc1OC	PIK3CG	enzyme activity	inhibitor	ADP detection	IC50	197 nM
O=C(/C=C/c1ccc(O)c(O)c1)O[C@@H]1C[C@](O)(C(=O)O)C[C@@H](O)[C@H]1O	Prostaglandin G/H synthase 2 (PTGS2, Homo sapiens, UniProt P35354)	enzyme activity	inhibitor	fluorescence	IC50	30000 nM
CC[C@@](O)(c1cnc(C(F)(F)F)c(Cl)c1)c1c2ncn(C3CC3)c(=O)c2nn1C	DHODH	enzyme activity	inhibitor	absorbance	IC50	4000 to 6000 nM
CC1=NN(/C(=N/c2nnc(C)s2)Nc2ccc(C)c(C)c2)C(c2ccc(F)cc2)S1 (centres unmarked)	SCTR	cAMP	agonist	TR-FRET	EC50	800 nM
COc1cc2ncnc(Nc3ccc4c(c3)/C(=C/c3ccccc3)C(=O)N4)c2cc1OC	PIK3CG	enzyme activity	inhibitor	ADP detection	IC50	109 nM
Cc1c(C(=O)OC2CC2)nn(C)c1Cc1ccc(C(F)(F)F)nc1	DHODH	enzyme activity	inhibitor		IC50	> 100000 nM
CC1=NN(/C(=N\c2cccnc2)Nc2nnc(C)s2)C(c2ccc(C)cc2)S1 (centres unmarked)	SCTR	cAMP	agonist	TR-FRET	EC50	> 50000 nM
Cc1nc(Nc2ccc3c(c2)C(C)(C)C(=O)N3)c2ccccc2n1	PIK3CG	enzyme activity	inhibitor	ADP detection	IC50	134 nM
Cc1cc([C@@H](C)Nc2ccccc2C(=O)O)c2nc(N3CCC(F)(F)CC3)c(C#N)c(=O)n2c1	PIK3CG	enzyme activity	inhibitor	ADP detection	IC50	> 10000 nM
CCn1ccc2c(Cc3ccc(C(F)(F)F)nc3)n(C)nc2c1=O	DHODH	enzyme activity	inhibitor	absorbance	IC50	> 100000 nM
Cc1nc(Nc2ccc3c(c2)/C(=C/c2ccccc2Cl)C(=O)N3)c2ccccc2n1	PIK3CG	enzyme activity	inhibitor	ADP detection	IC50	34.5 nM
CC(=O)N(CC#Cc1cccc(C(N)=O)c1)C[C@H]1C[C@@H](n2ccc3c(Cl)ncnc32)[C@H](O)[C@@H]1O	SHMT2	binding		MST	Kd	2110 nM
Cc1nc(Nc2ccc3c(c2)C(C)(C)C(=O)N3C)c2ccccc2n1	PIK3CG	enzyme activity	inhibitor	ADP detection	IC50	389 nM
CCn1cc(C2CC2)c2c(CN3CCC(F)(F)C(C)(C)C3)n(C)nc2c1=O	DHODH	enzyme activity	inhibitor	absorbance	IC50	> 100000 nM
CC1=NN(/C(=N/c2nnc(C)s2)Nc2ccc(C)c(C)c2)C(c2ccc(-c3ccccc3)cc2)S1 (centres unmarked)	SCTR	cAMP	agonist	TR-FRET	EC50	700 nM
